In ChEMBL document CHEMBL4627400, “Discovery of Dihydropyrrolo[1,2-a]pyrazin-3(4H)-one-Based Second-Generation GluN2C- and GluN2D-Selective Positive Allosteric Modulators (PAMs) of the N-Methyl-d-Aspartate (NMDA) Receptor” (J Med Chem, 2020):
Values after ≈ are worked out from the molar mass of the structure shown.

How the values were obtained:
[1] = target: Ionotropic glutamate receptor NMDA 1/2D (Rattus norvegicus) (UniProt P35439+Q62645); test: Positive allosteric modulation of recombinant rat GluN1a/GluN2D receptor expressed in Xenopus laevis oocytes assessed as increase in glycine/L-glutamate-induced channel current at 30 uM by two-electrode voltage clamp method relative to control; type: cell-based
In short: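 Oocytes expressing rat GluN1/GluN2C or GluN2D, held at −40 mV in HEPES-buffered Ba2+ solution, pH 7.4, 23 °C. […] Current given as percent of agonist-alone response. […] Doubling concentration is the concentration giving 2-fold response; reported as […] log. 6–19 oocytes from 2–3 frogs.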

[2] = target: Glutamate NMDA receptor; Grin1/Grin2c (Rattus norvegicus) (UniProt P35439+Q00961); test: Positive allosteric modulation of recombinant rat GluN1a/GluN2C receptor expressed in Xenopus laevis oocytes assessed as increase in glycine/L-glutamate-induced channel current at 30 uM by two-electrode voltage clamp method relative to control; type: cell-based
In short: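 Oocytes expressing rat GluN1/GluN2C or GluN2D, held at −40 mV in HEPES-buffered Ba2+ solution, pH 7.4, 23 °C. Current given as percent of agonist-alone response. Doubling concentration is the concentration giving 2-fold response; reported as […] log. 6–19 oocytes from 2–3 frogs.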

[3] = target: Glutamate NMDA receptor; Grin1/Grin2a (Rattus norvegicus, UniProt P35439+Q00959); test: Positive allosteric modulation of recombinant rat GluN1a/GluN2A receptor expressed in Xenopus laevis oocytes assessed as increase in glycine/L-glutamate-induced channel current at 10 to 30 uM by two-electrode voltage clamp method relative to control; type: cell-based
Sequence of Glutamate NMDA receptor; Grin1/Grin2a (Q00959 whole entry, other chains not shown): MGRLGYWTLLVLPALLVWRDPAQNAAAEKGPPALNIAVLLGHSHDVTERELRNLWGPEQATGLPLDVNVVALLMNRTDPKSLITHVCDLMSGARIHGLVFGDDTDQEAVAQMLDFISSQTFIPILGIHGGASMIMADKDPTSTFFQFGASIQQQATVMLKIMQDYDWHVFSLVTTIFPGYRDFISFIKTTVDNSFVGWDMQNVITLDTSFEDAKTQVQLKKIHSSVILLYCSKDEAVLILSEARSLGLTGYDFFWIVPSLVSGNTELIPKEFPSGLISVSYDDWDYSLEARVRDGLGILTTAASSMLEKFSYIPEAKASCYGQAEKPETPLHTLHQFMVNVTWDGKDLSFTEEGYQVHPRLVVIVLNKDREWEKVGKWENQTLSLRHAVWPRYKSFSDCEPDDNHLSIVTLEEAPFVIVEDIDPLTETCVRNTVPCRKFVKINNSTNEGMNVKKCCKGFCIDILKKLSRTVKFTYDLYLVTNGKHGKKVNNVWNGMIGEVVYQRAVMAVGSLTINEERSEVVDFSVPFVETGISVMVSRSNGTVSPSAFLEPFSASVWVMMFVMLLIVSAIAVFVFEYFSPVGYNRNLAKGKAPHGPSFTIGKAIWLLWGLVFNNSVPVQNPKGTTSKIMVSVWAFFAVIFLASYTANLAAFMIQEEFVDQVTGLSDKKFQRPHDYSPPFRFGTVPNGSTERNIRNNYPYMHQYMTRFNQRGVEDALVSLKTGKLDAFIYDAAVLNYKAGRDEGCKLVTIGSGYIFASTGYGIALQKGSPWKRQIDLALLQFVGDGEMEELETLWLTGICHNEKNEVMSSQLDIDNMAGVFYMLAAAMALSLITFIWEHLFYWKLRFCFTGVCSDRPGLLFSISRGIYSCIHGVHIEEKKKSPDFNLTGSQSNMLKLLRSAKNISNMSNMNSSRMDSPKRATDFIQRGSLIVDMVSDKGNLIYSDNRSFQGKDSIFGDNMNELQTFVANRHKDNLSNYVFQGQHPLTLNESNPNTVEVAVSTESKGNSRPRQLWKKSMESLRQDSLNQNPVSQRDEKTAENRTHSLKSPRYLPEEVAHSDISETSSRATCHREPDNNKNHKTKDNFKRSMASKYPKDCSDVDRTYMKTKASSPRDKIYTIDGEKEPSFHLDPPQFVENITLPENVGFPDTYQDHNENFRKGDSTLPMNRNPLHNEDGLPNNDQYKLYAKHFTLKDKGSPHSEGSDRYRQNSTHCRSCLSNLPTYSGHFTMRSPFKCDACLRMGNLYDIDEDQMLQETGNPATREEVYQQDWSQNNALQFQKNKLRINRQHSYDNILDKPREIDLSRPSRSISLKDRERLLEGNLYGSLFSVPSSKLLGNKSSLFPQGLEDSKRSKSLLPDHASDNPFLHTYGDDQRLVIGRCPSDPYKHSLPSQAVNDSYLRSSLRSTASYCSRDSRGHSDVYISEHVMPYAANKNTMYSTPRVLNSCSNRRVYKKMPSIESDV
In short: (§1)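 TEVC at −40 mV, 23 °C, in 90 NaCl/1 KCl/0.5 BaCl/0.005 EDTA/10 HEPES (mM), pH 7.4. Oocytes expressed rat GluN1/GluN2A or GluN1/GluN2B. […] Some GluN2A oocytes were BAPTA-loaded. 4–17 oocytes from 1–3 frogs.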

[4] = target: Glutamate NMDA receptor; Grin1/Grin2b (Rattus norvegicus, UniProt P35439+Q00960); test: Positive allosteric modulation of recombinant rat GluN1a/GluN2B receptor expressed in Xenopus laevis oocytes assessed as increase in glycine/L-glutamate-induced channel current at 10 to 30 uM by two-electrode voltage clamp method relative to control; type: cell-based; in short: as §1
Sequence of Glutamate NMDA receptor; Grin1/Grin2b (Q00960 whole entry, other chains not shown): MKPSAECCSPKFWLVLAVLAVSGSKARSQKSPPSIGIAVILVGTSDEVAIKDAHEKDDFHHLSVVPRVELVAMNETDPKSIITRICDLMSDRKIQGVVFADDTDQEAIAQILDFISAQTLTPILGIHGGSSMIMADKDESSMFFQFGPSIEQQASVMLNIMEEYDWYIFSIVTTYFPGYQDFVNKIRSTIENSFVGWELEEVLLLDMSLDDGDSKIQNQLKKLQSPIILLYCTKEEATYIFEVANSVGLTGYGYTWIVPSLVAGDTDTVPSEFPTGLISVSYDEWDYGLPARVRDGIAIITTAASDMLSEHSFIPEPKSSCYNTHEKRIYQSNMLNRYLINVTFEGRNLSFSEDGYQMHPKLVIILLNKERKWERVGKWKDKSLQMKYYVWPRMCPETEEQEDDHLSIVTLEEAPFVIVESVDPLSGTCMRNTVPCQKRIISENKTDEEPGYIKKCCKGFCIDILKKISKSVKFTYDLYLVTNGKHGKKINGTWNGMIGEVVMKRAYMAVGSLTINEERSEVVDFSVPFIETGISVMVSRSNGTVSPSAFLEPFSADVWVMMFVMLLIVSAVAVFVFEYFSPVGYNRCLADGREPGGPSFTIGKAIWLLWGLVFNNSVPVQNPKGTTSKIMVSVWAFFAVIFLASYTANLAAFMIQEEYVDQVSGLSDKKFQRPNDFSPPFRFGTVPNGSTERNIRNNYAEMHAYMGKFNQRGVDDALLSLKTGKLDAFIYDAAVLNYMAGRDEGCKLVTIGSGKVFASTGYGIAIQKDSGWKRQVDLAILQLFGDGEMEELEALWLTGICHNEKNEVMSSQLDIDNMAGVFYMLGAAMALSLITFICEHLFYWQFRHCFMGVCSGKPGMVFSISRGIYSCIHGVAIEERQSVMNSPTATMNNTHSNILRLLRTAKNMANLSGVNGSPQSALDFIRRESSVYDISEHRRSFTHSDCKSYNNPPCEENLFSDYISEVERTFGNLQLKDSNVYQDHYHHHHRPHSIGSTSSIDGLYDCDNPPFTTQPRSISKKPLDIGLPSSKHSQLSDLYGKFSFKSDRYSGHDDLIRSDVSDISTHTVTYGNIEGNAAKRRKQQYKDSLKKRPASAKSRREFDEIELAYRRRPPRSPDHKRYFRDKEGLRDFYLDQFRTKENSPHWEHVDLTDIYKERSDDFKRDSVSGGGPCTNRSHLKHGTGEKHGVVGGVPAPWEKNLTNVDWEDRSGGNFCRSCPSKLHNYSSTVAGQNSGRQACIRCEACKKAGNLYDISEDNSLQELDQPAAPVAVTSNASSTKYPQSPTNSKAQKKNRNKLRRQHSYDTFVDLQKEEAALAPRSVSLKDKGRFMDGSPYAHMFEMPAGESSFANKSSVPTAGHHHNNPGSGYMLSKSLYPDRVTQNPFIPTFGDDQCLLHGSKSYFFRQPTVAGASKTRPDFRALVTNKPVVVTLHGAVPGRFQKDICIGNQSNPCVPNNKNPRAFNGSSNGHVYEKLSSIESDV

[5] = target: Ionotropic glutamate receptor NMDA 1/2D (Rattus norvegicus, UniProt P35439+Q62645)
[6] = target: Glutamate NMDA receptor; Grin1/Grin2c (Rattus norvegicus, UniProt P35439+Q00961)
[7] = Aqueous solubility of the compound at pH 7.4 after 30 mins by nephelometric analysis; type: physicochemical; settings: buffer

SMILES	%max [1] [%]	%max [2] [%]	Activity [3]	Activity [4]	EC50 [5] [µM]	EC50 [6] [µM]	solubility kinetic at 0.5 h [7] [µM]
CCCN1C(=O)Cc2cc(OC)ccc2C1COc1ccc(OC)cc1 (stereo not drawn)	94	97	Not Active	Not Active	–	–	–
COc1ccc(OCC2c3ccc(OC(C)C)cc3CC(=O)N2Cc2cccc(F)c2)cc1 (stereo not drawn)	330	320	130%	130%	2	1	–
COc1ccc(OCC2c3cccn3CC(=S)N2Cc2cccc(C(F)(F)F)c2)cc1 (stereo not drawn)	110	120	Not Active	Not Active	–	–	–
COc1ccc(OC[C@@H]2c3cccn3CCN2C(=O)c2cccc(Cl)c2)cc1	99	98	Not Active	Not Active	–	–	36 (≈ 14.3 µg/mL)
COc1ccc(OCC2c3ccc(OC)cc3CC(=O)N2Cc2c[nH]nn2)cc1 (stereo not drawn)	98	110	Not Active	Not Active	–	–	–
COc1ccc(OCC2c3cnn(C)c3CCN2C(=O)c2cccc(Cl)c2)cc1 (stereo not drawn)	220	210	Not Active	Not Active	–	–	–
COc1ccc(OCC2c3ccc(OC)cc3CC(=O)N2CCc2c[nH]c3ccccc23)cc1 (stereo not drawn)	85	85	Not Active	Not Active	–	–	–
COc1ccc(OCC2c3cccn3CC(=O)N2Cc2cccc(C(F)(F)F)c2)cc1 (stereo not drawn)	400	300	Not Active	Not Active	1.58	1.26	57 (≈ 24.5 µg/mL)
COc1ccc(OC[C@@H]2c3cccn3CCN2C(=O)c2cccc(C(F)(F)F)c2)cc1	98	99	Not Active	Not Active	–	–	58 (≈ 25 µg/mL)
COc1ccc(OCC2c3ccsc3CCN2C(=S)c2cccc(Cl)c2)cc1 (stereo not drawn)	94	97	Not Active	Not Active	–	–	–
COc1ccc(OCC2c3ccc(OC)cc3CC(=O)N2CCCC(F)(F)F)cc1 (stereo not drawn)	450	290	Not Active	Not Active	20	7.94	–
COc1cc2c(cc1OC)C(COc1cccnc1)N(C(=O)c1cccc(C(F)(F)F)c1)CC2 (stereo not drawn)	88	90	Not Active	Not Active	–	–	–
COc1ccc(OCC2c3sccc3CCN2C(=O)c2cccc(Cl)c2)cc1 (stereo not drawn)	350	280	Not Active	Not Active	3.98	3.98	46 (≈ 19 µg/mL)
COc1ccc(OC[C@H]2c3cccn3CCN2C(=O)c2cccc(Cl)c2)cc1	450	410	Not Active	Not Active	2	2	36 (≈ 14.3 µg/mL)
COc1ccc(OC[C@H]2c3cccn3CCN2C(=O)c2cccc(C(F)(F)F)c2)cc1	540	460	Not Active	Not Active	1.26	1.26	58 (≈ 25 µg/mL)
COc1ccc(OCC2c3ccsc3CCN2C(=O)c2cccc(Cl)c2)cc1 (stereo not drawn)	340	330	Not Active	Not Active	5.01	3.98	–
COc1ccc(OCC2c3ccccc3CCN2C(=O)c2cccc(Cl)c2)cc1 (stereo not drawn)	300	260	Not Active	Not Active	7.94	6.31	–
COc1ccc(OCC2c3ccc(OC(C)C)cc3CCN2C(=O)c2cccc(C(F)(F)F)c2)cc1 (stereo not drawn)	–	–	Not Active	Not Active	2.51	1.58	–
COc1cc2c(cc1OC)C(COc1ccccn1)N(C(=O)c1cccc(C(F)(F)F)c1)CC2 (stereo not drawn)	97	96	Not Active	Not Active	–	–	–
COc1cc2c(cc1OC)C(COc1ncccn1)N(C(=O)c1cccc(C(F)(F)F)c1)CC2 (stereo not drawn)	95	97	Not Active	Not Active	–	–	–

SMILES	%max [1] [%]	%max [2] [%]	Activity [3]	Activity [4]	EC50 [5] [µM]	EC50 [6] [µM]	solubility kinetic at 0.5 h [7] [µM]
COc1ccc(OCC2c3occc3CCN2C(=O)c2cccc(Cl)c2)cc1 (stereo not drawn)	470	340	Not Active	Not Active	7.94	6.31	–
COc1ccc(OCC2c3ccc(OC)cc3CC(=O)N2Cc2cccc(Cl)c2)cc1 (stereo not drawn)	330	270	Not Active	Not Active	2.51	2	–
COc1ccc(OCC2c3ccc(OCC(C)C)cc3CC(=O)N2Cc2cccc(Cl)c2)cc1 (stereo not drawn)	370	280	130%	130%	0.631	0.398	–
COc1ccc(OCC2c3cc(OC)c(OC)cc3CCN2C(=O)c2cccc(Cl)c2)s1 (stereo not drawn)	110	100	Not Active	Not Active	–	–	–
COc1ccc(OC[C@@H]2c3cccn3CC(=O)N2Cc2cccc(C(F)(F)F)c2)cc1	88	84	Not Active	Not Active	–	–	57 (≈ 24.5 µg/mL)
COc1ccc(OCC2c3sc(C)nc3CCN2C(=O)c2cccc(Cl)c2)cc1 (stereo not drawn)	100	100	Not Active	Not Active	–	–	–
COc1ccc(OCC2c3ccc(OCC(C)C)cc3CCN2C(=O)c2cccc(Cl)c2)cc1 (stereo not drawn)	–	–	Not Active	Not Active	1.26	1	–
COc1ccc(OCC2c3sccc3CCN2C(=O)c2ccc(Cl)s2)cc1 (stereo not drawn)	400	290	Not Active	Not Active	5.01	5.01	–
COc1ccc(OCC2c3cc(OC)c(OC)cc3CCN2C(=O)c2cccc(C(F)(F)F)c2)cc1 (stereo not drawn)	–	–	Not Active	Not Active	–	–	–
COc1cc2c(cc1OC)C(CO)N(C(=O)c1cccc(C(F)(F)F)c1)CC2 (stereo not drawn)	95	98	Not Active	Not Active	–	–	–
COc1ccc(OCC2c3ccc(OC(C)C)cc3CC(=O)N2Cc2cccc(Cl)c2)cc1 (stereo not drawn)	370	350	Not Active	Not Active	0.501	0.398	–
COc1cc2c(cc1OC)C(COC1CCOCC1)N(C(=O)c1cccc(C(F)(F)F)c1)CC2 (stereo not drawn)	95	100	Not Active	Not Active	–	–	–
COc1ccc(OCC2c3ccc(OC(C)C)cc3CCN2C(=O)c2cccc(Cl)c2)cc1 (stereo not drawn)	250	240	Not Active	Not Active	3.16	–	–
COc1ccc(OCC2c3sccc3CCN2C(=O)/C=C/C(F)(F)F)cc1 (stereo not drawn)	330	290	Not Active	Not Active	15.8	12.6	–
COc1ccc(OCC2c3ccc(OC(C)C)cc3CCN2C(=O)c2cccc(F)c2)cc1 (stereo not drawn)	–	–	Not Active	Not Active	7.94	–	–
COc1ccc(OCC2c3ccc(OC)cc3CC(=O)N2CCCN(C)C)cc1 (stereo not drawn)	96	110	Not Active	Not Active	–	–	–
COCCOCCN1C(=O)Cc2cc(OC)ccc2C1COc1ccc(OC)cc1 (stereo not drawn)	100	98	Not Active	Not Active	–	–	–
COc1ccc(OCC2c3cc(OC)c(OC)cc3CC(=O)N2Cc2cccc(Cl)c2)cc1 (stereo not drawn)	340	270	Not Active	Not Active	10	5.01	–
COc1ccc(OCC2c3ccc(OC(C)C)cc3CC(=O)N2Cc2cccc(C(F)(F)F)c2)cc1 (stereo not drawn)	310	280	Not Active	Not Active	0.631	0.398	–
